# Experimental data of several laboratories.
# Each line is one published result; the experiments were not run side by side.
# Organism: Pichia kudriavzevii
# Observed: microbial growth
# Strain: ATCC6258
SMILES,method,time,MIC
OC(Cn1cncn1)(Cn1cncn1)c1ccc(F)cc1F,broth dilution,,32 µg/mL
CCCCCCCCCCN1CCNCC1,broth dilution,48 h,7.8 µg/mL
CCCCCCCOc1c(OC)cc(NC(C)CCCN)c2nc(C(C)(C)C)cc(C)c12 (stereo not drawn),,,5 µg/mL
CCCCCCCCCCCCCCN1CCNCC1,broth dilution,48 h,0.975 µg/mL
CCCCCOc1c(OC)cc(NC(C)CCCNC(=O)C(N)Cc2ccccc2)c2nc(C(C)(C)C)ccc12 (stereo not drawn),,,10 µg/mL
C=C(C)[C@@H]1CC[C@]2(C)CC[C@]3(C)[C@H](CC[C@@H]4[C@@]5(C)CCC(=O)C(C)(C)[C@@H]5CC[C@]43C)[C@@H]12,broth dilution,48 h,500 µg/mL
CCCCCCCCCN1CCNCC1,broth dilution,48 h,31.3 µg/mL
OC(Cn1cncn1)(Cn1cncn1)c1ccc(F)cc1F,broth dilution,48 h,50 µg/mL
CCCCCOc1c(OC)cc(NC(C)CCCNC(=O)C(N)Cc2cc3ccccc3[nH]2)c2nc(C(C)(C)C)ccc12 (stereo not drawn),,,10 µg/mL
C[C@@H]1[C@H](O)[C@@H](C)/C=C/C=C/C=C/C=C/C=C/C=C/C=C/[C@H](O[C@@H]2O[C@H](C)[C@@H](O)[C@H](N)[C@@H]2O)C[C@@H]2O[C@](O)(C[C@@H](O)C[C@@H](O)[C@H](O)CC[C@@H](O)C[C@@H](O)CC(=O)O[C@H]1C)C[C@H](O)[C@H]2C(=O)O,,,1.35 µM
CCCCCOc1c(OC)cc(NC(C)CCCNC(=O)C(N)CC(C)C)c2nc(C(C)(C)C)ccc12 (stereo not drawn),,,10 µg/mL
C=C(C)[C@@H]1CC[C@]2(C(=O)O)CC[C@]3(C)[C@H](CC[C@@H]4[C@@]5(C)CC[C@H](O)C(C)(C)[C@@H]5CC[C@]43C)[C@@H]12,broth dilution,48 h,250 µg/mL
